Source: article PMC8842081 (The Journal of Biological Chemistry, 2022)
“Also recorded” adds a separate entry of the source. Where no end group is shown, it is not given here.

Assays:
[1] = target: RSPO2^TSP1–BMPR1A^ECD interaction (Homo sapiens, UniProt P36894); test: In vitro competitive binding assay; conditions: for reduction of RSPO2^TSP1–BMPR1A^ECD interaction: 100 μM monomeric peptide, 3 h, AP activity, n = 2 to 3 experimental replicates
Procedure, shortened: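 Plates were coated overnight at 4 °C with 1 to 2 μg anti-HA and blocked 1 h in 5% BSA/TBST. HA-RSPO2 TSP1 conditioned medium was captured overnight. AP-BMPR1A ECD was then added for 3 h with 100 μM monomeric peptide (Cys→Ser; in DPBS pH 7.4) or a peptide concentration series. After TBST washes, bound AP was read with chemiluminescent substrate, and IC50 was fitted.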

RSPO2–BMPR1A interaction = test: Cell surface–binding assay, RSPO2-AP on BMPR1A-transfected HEK293T cells; type: cell-based, human; conditions: for RSPO2 binding to BMPR1A transfected cells / RSPO2–BMPR1A binding after long-term dendrimer treatment: 20 μM dendrimer; for RSPO2 binding to BMPR1A transfected cells: n = 3; for RSPO2–BMPR1A binding after long-term dendrimer treatment: 16 h
Procedure, shortened: (§1)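 HEK293T cells were transfected with BMPR1A-HA or LGR4. They were incubated with RSPO2-AP or RSPO3-AP conditioned medium from transiently transfected HEK293T cells, plus 20 μM dendrimer or 50 μM monomeric peptide, for 3 h or 16 h. Surface-bound AP was developed with BM-Purple chromogenic substrate, then imaged and quantified.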

[2] = tested on: BMPR1A-HA membrane staining in H1581 cells; test: Immunofluorescence of BMPR1A-HA membrane localization in H1581 cells; type: cell-based, human; conditions: H1581 transfected with BMPR1A-HA, 0.5 μM dendrimer, 3 days
[3] = tested on: pSmad1 in THP-1 AML cells; test: Western blot of pSmad1 in THP-1 cells; type: cell-based, human; conditions: 3 days
Procedure, shortened: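 THP-1 cells were exposed for 3 days to 0.5 μM unmodified or N-PEG dendrimer, or 2.0 μM C-PEG dendrimer. Lysis was in Triton or RIPA buffer with protease inhibitors, followed by boiling in Laemmli/β-mercaptoethanol at 95 °C for 5 min. SDS-PAGE immunoblots were probed for phospho-Smad1 against total Smad1 and developed by ECL.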

[4] = tested on: Xenopus tropicalis embryos; test: Xenopus embryo blastocoel microinjection, phenotype; type: in vivo; conditions: 20 nl of 50 μM dendrimer into blastocoel at stage 9
Procedure, shortened: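 X. tropicalis embryos from in vitro fertilization received 20 nl of 50 μM dendrimer in PBS into the blastocoel at stage 9, with bmp4 mRNA at the 4-cell stage as comparator. Embryos were cultured to tailbud stage 28 and scored blind for head size and ventral structures across two independent experiments.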

LGR4 = test: Cell surface–binding assay, RSPO2-AP on LGR4-transfected HEK293T cells; type: cell-based, human; conditions: 20 μM dendrimer, 3 h
Procedure, shortened: as §1

RSPO3 binding to BMPR1A = test: Cell surface–binding assay, RSPO3-AP on BMPR1A-transfected HEK293T cells; type: cell-based, human; conditions: 20 μM non-PEGylated dendrimer, 3 h; n = 3
Procedure, shortened: as §1

[5] = tested on: BMP4 signaling (pSmad1) in HEPG2 cells; test: Western blot of pSmad1 in HEPG2 cells; type: cell-based, human
pSmad1 in H1581 cells = test: Western blot of pSmad1 in H1581 cells; type: cell-based, human; conditions: H1581 (elevated RSPO2), 0.5 μM dendrimer, 3 days
[6] = tested on: P38 MAPK and P44/42 MAPK phosphorylation in HEPG2 cells; test: Western blot of pP38 and pP44/42 MAP kinases in HEPG2 cells; type: cell-based, human; conditions: HEPG2, BMP4 + RSPO2, 0.5 μM dendrimer, 1 h, starved overnight
[7] = tested on: WNT-mediated activation of β-catenin in H1581 cells; test: Western blot of activated β-catenin in H1581 cells treated with WNT3A; type: cell-based, human; conditions: 0.5 μM dendrimer
THP-1 cells = test: Flow cytometry of CD11B^+ THP-1 cells; type: cell-based, human; conditions: THP-1, 3 days, 0.5/1.0/1.5 μM nonmodified, 2.0/3.0 μM N-PEG, 3.0/4.0 μM C-PEG dendrimer
[8] = tested on: BMP target gene expression (sizzled); test: Whole-mount in situ hybridization of sizzled in Xenopus gastrulae; type: in vivo, Xenopus tropicalis; conditions: 20 nl of 50 μM dendrimer at stage 9, gastrulae stage 11
Procedure, shortened: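 X. tropicalis embryos were injected at stage 9 into the blastocoel with 20 nl of 50 μM dendrimer in PBS; bmp4 mRNA injected radially at the 4-cell stage served as control. Embryos were fixed at gastrula stage 11 and processed by whole-mount in situ hybridization with a digoxigenin-labeled antisense sizzled probe. The sizzled-expressing area was quantified, pooled from two independent experiments.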

[9] = tested on: BMP signaling (Vent2 reporter); test: BMP-responsive Vent2 reporter assay in Xenopus embryos; type: in vivo, Xenopus tropicalis; conditions: 20 nl of 50 μM dendrimer at stage 9, firefly normalized to Renilla
Procedure, shortened: (§2)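 X. tropicalis embryos were co-injected at the 2-cell stage with 200 pg Vent-Luc (BMP) or Topflash (WNT) plus 100 pg Renilla-TK plasmid. At stage 9, 20 nl of 50 μM dendrimer in PBS went into the blastocoel; controls were bmp4 mRNA or lrp6 morpholino. Three pools of four embryos each were lysed at stage 14 to 15 for dual luciferase, firefly normalized to Renilla. Unpaired t test or one-way ANOVA.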

[10] = tested on: WNT signaling (TopFlash reporter); test: WNT-responsive TopFlash reporter assay in Xenopus embryos; type: in vivo, Xenopus tropicalis; conditions: 20 nl of 50 μM dendrimer at stage 9, firefly normalized to Renilla
Procedure, shortened: as §2

[11] = 0.5 μM nonmodified or N-PEG dendrimer

Chain of RSPO2^TSP1–BMPR1A^ECD interaction (P36894 24-152 limits assumed): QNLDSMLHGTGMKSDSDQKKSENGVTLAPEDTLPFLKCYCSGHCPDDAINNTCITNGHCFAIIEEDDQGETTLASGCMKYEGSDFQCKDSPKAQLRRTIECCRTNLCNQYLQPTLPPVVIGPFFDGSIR

In the case of DTILSPTIAE [DE], the “reduction of RSPO2^TSP1–BMPR1A^ECD interaction” value (from here on “reduction”) [1] is reported as “greater than 50%”.
For KMTMR [KR], the “effect on RSPO2–BMPR1A interaction in vitro (Fig. S2A)” value ([1]; peptide treatment, concentration not given) was “did not affect RSPO2–BMPR1A interaction”, the “RSPO2 binding to BMPR1A transfected cells” value (RSPO2–BMPR1A interaction; 3 h) was “no effect” and the “increase in the number of cells showing BMPR1A-HA membrane staining” value [2] was “but not KR^d treatment”. The “pSmad1 induction in THP-1 cells” value [3, 11] was “but not KR^d treatment” and the embryotoxicity [4] was “no embryotoxicity”.
With RNNRTSGFKW [RW] the “reduction” value [1] was “strongest inhibition; also recorded: greater than 50%”, the “RSPO2 binding to BMPR1A transfected cells” value (RSPO2–BMPR1A interaction; 3 h) was “abolished RSPO2 binding” and the “RSPO2–BMPR1A binding after long-term dendrimer treatment” value (RSPO2–BMPR1A interaction) was “completely disrupt RSPO2–BMPR1A binding”. The “RSPO2 binding to LGR4 transfected cells” value (LGR4) was “without affecting LGR4 binding”, the “RSPO3 binding to BMPR1A transfected cells” value (RSPO3 binding to BMPR1A) was “unable to abolish RSPO3 binding” and the “pSmad1 level without simultaneous treatment of RSPO2” value ([5]; HEPG2, 0.5 μM dendrimer, 3 days) was “no effect on pSmad1 level”. The “rescue of RSPO2-mediated decrease of pSmad1 levels” value ([5]; HEPG2, BMP4 + RSPO2, 0.5 μM dendrimer, 1 h, starved 3 h) was “rescued the RSPO2-mediated”, the “rescue of RSPO3-mediated decrease of pSmad1 levels” value ([5]; HEPG2, BMP4 + RSPO3, 0.5 μM dendrimer, 1 h, starved 3 h) was “not the RSPO3-mediated decrease of pSmad1 levels” and the “phosphorylation of Smad1” value (pSmad1 in H1581 cells) was “increased phosphorylation of Smad1”. For the same substance, the “rescue of RSPO2-mediated decrease of pP38 and pP44/42 levels” value [6] was “rescued the RSPO2-mediated decrease of pP38 and pP44/42 levels”, the “WNT-mediated activation of β-catenin” value [7] was “no effect” and the “increase in the number of cells showing BMPR1A-HA membrane staining” value [2] was “approximately threefold”. The “pSmad1 induction in THP-1 cells” value [3, 11] was “induced pSmad1”, the “induction of the number of CD11B^+ cells” value (THP-1 cells) was roughly 10 fold and the embryotoxicity ([4]; listed as RW^d) was “no Xenopus embryotoxicity”. For the same substance, the sizzled expression [8] was “expanded BMP target gene expression (sizzled) toward the dorsal side”, the “endogenous BMP signaling (Vent2 reporter)” value [9] was “enhanced endogenous BMP signaling” and the “WNT signaling (TopFlash reporter)” value [10] was “no effect on WNT signaling”.
“(PEG-RNNRTSGFKW)8-Lys4-Lys2-Lys-β-Ala [N-PEG RW^d]” was tested, and the “RSPO2 binding to BMPR1A transfected cells” value (RSPO2–BMPR1A interaction; 3 h) was “abolished RSPO2 binding” and the “RSPO2–BMPR1A binding after long-term dendrimer treatment” value (RSPO2–BMPR1A interaction) was “completely disrupt RSPO2–BMPR1A binding”.
In the case of “PEG-RW: RW peptide mini-PEGylated at both N and C termini ({mini‑PEG}-RNNRTSGFKW-{mini‑PEG})”, the “inhibition of RSPO2-AP binding to BMPR1A-transfected cells, short-term” value (RSPO2–BMPR1A interaction; 50 μM PEGylated monomeric peptide, 3 h) is reported as “inhibited RSPO2–BMPR1A interaction”.
In the case of “(RNNRTSGFKW-PEG)8-Lys4-Lys2-Lys-β-Ala [C-PEG RW^d]”, the “pSmad1 induction in THP-1 cells” value ([3]; 2.0 μM C-PEG dendrimer) is reported as “Elevated pSmad1 levels”.
With SRRSKMTMRHSPG [SG] the “reduction” value [1] was “greater than 50%”.
In the case of “(PEG-KMTMR)8-Lys4-Lys2-Lys-β-Ala [N-PEG KR^d]”, the “RSPO2 binding to BMPR1A transfected cells” value (RSPO2–BMPR1A interaction; 3 h) is reported as “no effect”.
